Measurements reported in ChEMBL document CHEMBL4825680, “Structure-based discovery of potent and selective small-molecule inhibitors targeting signal transducer and activator of transcription 3 (STAT3)” (Eur J Med Chem, 2021).
The source made the active and inactive calls. The calls are words filed in the database; no cut-off is given here.

Assays:
MDA231-LM2-4175 [1] = assay: Inhibition of cell invasion in human MDA231-LM2-4175 cells incubated for 12 hrs by crystal violet staining based transwell assay; type: functional; settings: dose 1-3 µM
Outline: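 Cells seeded at 1.5×10^4–3×10^4 per well in the upper chamber of 8.0 µm pore Transwell inserts and treated with graded compound for 12 h. Non-invading cells removed with cotton. Invaded cells fixed in 4% paraformaldehyde, stained with crystal violet, photographed and counted. Triplicate.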

MDA-MB-468 [2] = assay: Induction of apoptosis in human MDA-MB-468 cells assessed as necrotic cells at 3 uM after 48 hrs by Annexin-V-FITC/propidium iodide staining based flow cytometric analysis (reference value: 0.240%); type: functional
MDA-MB-468 [3] = assay: Induction of apoptosis in human MDA-MB-468 cells assessed as viable cells at 1 uM after 48 hrs by Annexin-V-FITC/propidium iodide staining based flow cytometric analysis (reference value: 95.5%); type: functional; settings: read-out: Activity
MDA231-LM2-4175 [4] = assay: Antitumor activity against human MDA231-LM2-4175 cells xenografted in mouse assessed as reduction in Mcl expression at 5 to 15 mg/kg, iv administered once daily for 20 days by Western blotting analysis; type: functional, organism-based; settings: dose 5-15 mg/kg, time 20.0 day
MDA-MB-468 [5] = assay: Induction of apoptosis in human MDA-MB-468 cells assessed as increase in caspase-7 cleavage at 1 uM after 48 hrs by Western blot analysis; type: functional, cell-based
Outline: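 Cells were treated with vehicle (0.1% DMSO) or compound, then analysed by western blot of RIPA lysates (20–50 μg protein, SDS-PAGE, PVDF) for PARP and cleaved caspase-7, with β-actin as loading control. Three independent experiments.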

[6] = biological target: T1, Signal transducer and activator of transcription 3 (Homo sapiens, UniProt P40763); assay: Inhibition of STAT3 in human MDA-MB-231 cells assessed as downregulation of c-Myc expression at 0.3 to 3 uM after 24 hrs by western blot analysis; type: cell-based; settings: dose 0.3-3 µM
T1 sequence (P40763 whole entry): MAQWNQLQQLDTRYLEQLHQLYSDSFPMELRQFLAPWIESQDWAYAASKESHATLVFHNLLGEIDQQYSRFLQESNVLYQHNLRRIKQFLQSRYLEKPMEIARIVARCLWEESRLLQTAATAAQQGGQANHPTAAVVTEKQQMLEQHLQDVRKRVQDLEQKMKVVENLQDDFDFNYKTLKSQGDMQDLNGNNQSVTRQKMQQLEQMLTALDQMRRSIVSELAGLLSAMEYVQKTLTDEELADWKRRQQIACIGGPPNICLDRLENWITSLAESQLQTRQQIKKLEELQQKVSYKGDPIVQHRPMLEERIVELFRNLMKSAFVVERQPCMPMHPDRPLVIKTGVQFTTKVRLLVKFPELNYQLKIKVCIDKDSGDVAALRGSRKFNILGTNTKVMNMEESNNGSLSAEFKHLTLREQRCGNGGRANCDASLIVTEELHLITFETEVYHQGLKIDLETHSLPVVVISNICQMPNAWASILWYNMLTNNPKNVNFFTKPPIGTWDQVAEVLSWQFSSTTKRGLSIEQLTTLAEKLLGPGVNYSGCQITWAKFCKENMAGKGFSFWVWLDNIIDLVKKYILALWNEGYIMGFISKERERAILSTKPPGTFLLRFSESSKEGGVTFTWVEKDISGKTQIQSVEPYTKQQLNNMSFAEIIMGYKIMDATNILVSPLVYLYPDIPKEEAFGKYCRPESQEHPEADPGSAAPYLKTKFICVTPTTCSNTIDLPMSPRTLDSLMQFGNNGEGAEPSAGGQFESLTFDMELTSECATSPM
Outline: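 TNBC cells given vehicle (0.1% DMSO) or graded compound levels for 24 h, lysed in RIPA with PMSF and phosphatase inhibitors. BCA-quantified lysate (20–50 µg) run on SDS-PAGE, transferred to PVDF, blocked in 5% BSA. Probed overnight at 4 °C for Bcl-xL, Mcl-1 and c-Myc, with β-actin. HRP secondary, ECL detection. Three independent experiments.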

[7] = Metabolic stability in human liver microsomes assessed as clearance at 0.1 uM preincubated for 10 mins followed by NADPH addition and measured upto 60 mins by LC-MS/MS analysis; type: ADME, Microsome; settings: 1 h, time <=70 min
Outline: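 Microsomes at 0.33 mg/mL in 0.1 M Tris pH 7.4 with 5 mM MgCl2; compound final 0.1 μM (0.01% DMSO, 0.005% BSA). Preincubated 10 min at 37 °C, then started with 1 mM NADPH. Sampled at 0, 7, 17, 30 and 60 min and quenched with cold methanol. Centrifuged, then analysed by LC-MS/MS.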

MDA-MB-231 = assay: Induction of apoptosis in human MDA-MB-231 cells assessed as early apoptotic cells at 3 uM after 48 hrs by Annexin-V-FITC/propidium iodide staining based flow cytometric analysis (reference value: 2.98%); type: functional
MDA-MB-468 [8] = assay: Inhibition of colony formation in human MDA-MB-468 cells at 0.3 uM after 10 to 15 days by crystal violet staining based assay; type: functional, cell-based; settings: time 10-15 day
Outline: (§1)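 Cells seeded at 0.5×10^3–1×10^3 per well; compound added the next day. Medium and compound renewed every 2–3 days. After about 10–15 days, colonies fixed with 4% paraformaldehyde, stained with crystal violet, scanned and quantified by image analysis. Triplicate.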

[9] = Toxicity in NOD/SCID mouse xenografted with patient-derived breast cancer cells assessed as morphological change in liver at 5 to 15 mg/kg, […] once daily for 20 days by HE staining based assay; type: organism-based; settings: in vivo, iv, dose 5-15 mg/kg, time 20 day
Outline: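 Female NOD-SCID mice implanted subcutaneously in the flank with about 2 mm³ TNBC PDX fragments. At about 100 mm³ tumour volume, randomised n=6/group: vehicle (PBS with 15% Cremophor EL), 5 or 15 mg/kg intraperitoneally daily. Killed at day 20; heart, liver, spleen, lung and kidney collected for morphological examination.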

MDA231-LM2-4175 [10] = assay: Inhibition of colony formation in human MDA231-LM2-4175 cells at 0.3 uM after 10 to 15 days by crystal violet staining based assay; type: functional, cell-based; settings: time 10-15 day; outline: as §1
[11] = biological target: T1, Signal transducer and activator of transcription 3; assay: Inhibition of STAT3 phosphorylation at Tyr705 residue in human HCC70 cells after 3 hrs by Western blotting analysis; type: cell-based; settings: dose 0.3-3 µM
Breast cancer cell line = assay: Antitumor activity against patient-derived breast cancer cells xenografted in NOD/SCID mouse assessed as reduction in Bcl-xL expression at 5 to 15 mg/kg, iv administered once daily for 20 days by Western blotting analysis; type: functional, organism-based; settings: Homo sapiens, dose 5-15 mg/kg, time 20.0 day
HCC70 = assay: Effect on total STAT1 level in human HCC70 cells at 0.3 to 3 uM after 3 hrs by Western blotting analysis; type: functional, cell-based; settings: dose 0.3-3 µM
Outline: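 Breast cancer cells were treated with vehicle (0.1% DMSO) or compound, then lysed in RIPA with PMSF and phosphatase inhibitors. 20–50 μg protein was run on 8 or 12% SDS-PAGE, blotted to PVDF, blocked in 5% BSA, probed with primary antibodies overnight at 4 °C, then HRP secondaries, with ECL detection.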

[12] = Induction of apoptosis in human MDA231-LM2-4175 cells assessed as necrotic cells at 1 uM after 48 hrs by Annexin-V-FITC/propidium iodide staining based flow cytometric analysis (reference value: 0.531%); type: functional

For O=C(Cc1c(-c2ccccc2)nc2ccccn12)Nc1ccc2c(c1)S(=O)(=O)C=C2, the inhibition (MDA231-LM2-4175 [1]) was “Dose-Dependent Effect”, the Activity (MDA-MB-468 [2]) was 1.33% and the viability at 1 µM (MDA-MB-468 [3]) was 57.9%. For the same compound, the Activity (MDA231-LM2-4175 [4]) was “Active”, the Activity (MDA-MB-468 [5]) was “Active” and the inhibition [6] was “Active”. For the same compound, the CLH [7] was 87 mL/min/g, the Activity (MDA-MB-231) was 12.5% and the inhibition (MDA-MB-468 [8]) was “Active”. For the same compound, the Activity [9] was “Non-Toxic”, the inhibition (MDA231-LM2-4175 [10]) was “Active” and the inhibition [11] was “Dose-Dependent Effect”. For the same compound, the Activity (Breast cancer cell line) was “Active”, the Activity (HCC70) was “inactive” and the Activity [12] was 1.1%.
